The source made the active and inactive calls. Where only a bound is given, the exact number is not on record here.

The target of data set [1] is Tyrosine-protein phosphatase non-receptor type 6 (Homo sapiens, UniProt P29350). The experiment in a line: Inhibition of SHP1 (unknown origin) expressed in Escherichia coli BL21(DE3) using DIFMUP as substrate preincubated for 20 mins followed by substrate addition measured after 20 mins by phosphatase assay. Summed up: (§1)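 Phosphatases purified from E. coli and run as for SHP2 E76A: 20 min room-temperature preincubation with compound in 0.1 M sodium acetate pH 5.0, then DIFMUP at each enzyme's Km, 20 min, fluorescence 358/455 nm. Eight 3-fold dilutions in duplicate; IC50 from at least three independent experiments.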
Sequence of Tyrosine-protein phosphatase non-receptor type 6 (P29350 whole entry): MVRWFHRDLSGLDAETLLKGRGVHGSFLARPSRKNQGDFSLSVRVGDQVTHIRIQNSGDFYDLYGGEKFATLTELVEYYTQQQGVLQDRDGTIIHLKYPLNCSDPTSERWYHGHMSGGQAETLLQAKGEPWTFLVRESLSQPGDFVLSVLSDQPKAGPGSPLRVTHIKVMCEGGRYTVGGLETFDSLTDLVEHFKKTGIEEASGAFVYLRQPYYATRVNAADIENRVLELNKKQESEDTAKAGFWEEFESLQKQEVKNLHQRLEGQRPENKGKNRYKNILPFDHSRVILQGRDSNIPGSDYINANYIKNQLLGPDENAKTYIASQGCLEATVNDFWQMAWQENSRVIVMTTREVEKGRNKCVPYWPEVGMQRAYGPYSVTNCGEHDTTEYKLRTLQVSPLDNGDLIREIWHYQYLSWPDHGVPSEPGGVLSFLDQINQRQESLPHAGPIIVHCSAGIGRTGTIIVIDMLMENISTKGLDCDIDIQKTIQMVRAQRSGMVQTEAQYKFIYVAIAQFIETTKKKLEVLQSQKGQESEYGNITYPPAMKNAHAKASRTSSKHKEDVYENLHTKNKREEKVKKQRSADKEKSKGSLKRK

Data set [2] is described as follows: Allosteric inhibition of SHP2 E76A mutant (unknown origin) expressed in Escherichia coli BL21(DE3) using DIFMUP as substrate preincubated for 20 mins followed by substrate addition measured after 20 mins by phosphatase assay. Details: species or system Homo sapiens. Summed up:
(§2)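 His-tagged SHP2 constructs expressed in E. coli BL21(DE3) (0.5 mM IPTG, 5 h, 30 °C) and Ni-column purified. 1.5 nM enzyme preincubated 20 min at room temperature with compound in 0.1 M sodium acetate pH 5.0. DIFMUP then added, 20 min further, fluorescence at 358/455 nm. Eight 3-fold dilutions, duplicate wells, IC50 from at least three independent experiments.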

The target of data set [3] is T1, Tyrosine-protein phosphatase non-receptor type 11 (Homo sapiens) (UniProt Q06124).
T1 sequence (whole entry): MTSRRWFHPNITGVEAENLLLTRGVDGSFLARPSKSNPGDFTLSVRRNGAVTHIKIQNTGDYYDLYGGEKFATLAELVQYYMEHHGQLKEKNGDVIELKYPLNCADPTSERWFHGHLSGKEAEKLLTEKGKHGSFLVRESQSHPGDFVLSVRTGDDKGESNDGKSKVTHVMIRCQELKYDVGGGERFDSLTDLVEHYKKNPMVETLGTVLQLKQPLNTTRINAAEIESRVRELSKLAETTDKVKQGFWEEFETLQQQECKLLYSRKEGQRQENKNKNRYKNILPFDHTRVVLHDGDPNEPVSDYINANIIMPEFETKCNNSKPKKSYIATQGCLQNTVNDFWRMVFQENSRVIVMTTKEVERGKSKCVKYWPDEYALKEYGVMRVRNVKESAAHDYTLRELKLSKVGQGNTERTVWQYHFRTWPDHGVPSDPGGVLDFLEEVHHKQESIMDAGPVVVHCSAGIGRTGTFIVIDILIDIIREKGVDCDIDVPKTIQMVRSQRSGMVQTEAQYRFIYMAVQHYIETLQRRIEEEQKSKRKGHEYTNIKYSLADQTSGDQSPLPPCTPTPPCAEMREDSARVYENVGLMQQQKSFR
The data set is described as follows: Allosteric inhibition of SHP2 PTP domain (unknown origin) expressed in Escherichia coli BL21(DE3) using DIFMUP as substrate preincubated for 20 mins followed by substrate addition measured after 20 mins by phosphatase assay. In a few lines:
as §2

In data set [4] the target is Dual specificity protein phosphatase 6 (Homo sapiens, UniProt Q16828). The experiment in a line: Inhibition of MKP3 (unknown origin) expressed in Escherichia coli BL21(DE3) using DIFMUP as substrate preincubated for 20 mins followed by substrate addition measured after 20 mins by phosphatase assay. Summed up:
as §1

Data set [5] has as its target Tyrosine-protein phosphatase non-receptor type 1 (Homo sapiens, UniProt P18031). The data set is described as follows: Inhibition of PTP1B (unknown origin) expressed in Escherichia coli BL21(DE3) using DIFMUP as substrate preincubated for 20 mins followed by substrate addition measured after 20 mins by phosphatase assay. In a few lines:
as §1

For data set [6], the species on record is Homo sapiens. The experiment in a line: Selectivity ratio of IC50 for LMW-PTP (unknown origin) expressed in Escherichia coli BL21(DE3) to IC50 for SHP2 E76A mutant (unknown origin) expressed in Escherichia coli BL21(DE3). Summed up: (§3)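 Ratio of IC50 values from one DIFMUP fluorescence assay (Ex/Em 358/455), room temperature, 0.1 M sodium acetate pH 5.0. His-tagged SHP2 E76A (1.5 nM) or counter-phosphatase purified from E. coli, preincubated 20 min with compound (eight 3-fold dilutions), then DIFMUP added for 20 min. DIFMUP was at Km for each counter-phosphatase. Duplicates; IC50 from at least three independent experiments.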

Data set [7] is filed under the species Homo sapiens. The experiment in a line: Selectivity ratio of IC50 for PTP1B (unknown origin) expressed in Escherichia coli BL21(DE3) to IC50 for SHP2 E76A mutant (unknown origin) expressed in Escherichia coli BL21(DE3). Summed up:
as §3

Another data set concerns MV4-11. The data set is described as follows: Antitumor activity against human MV4-11 cells xenografted in BALB/c mouse assessed as tumor growth inhibition at 10 mg/kg administered qd via oral gavage measured twice weekly relative to control. The note with it: MV4-11, po, read-out: TGI. It is filed as functional. Summed up:
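Female BALB/c nude mice given subcutaneous MV4;11 cells (5×10^6, in 50% phenol red-free matrigel in PBS). Once tumours reached about 230 mm³, mice were randomised to vehicle or oral gavage once daily (10 ml/kg). Tumour volume was measured by caliper in two dimensions twice a week, along with body weight. Data given as mean±sem, with significance assessed on day 14.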

The next data set deals with SF-268. The experiment in a line: Effect on YAP gene expression in human SF268 cells at 10 to 20 uM after 2 hrs by qRT-PCR analysis. The class given is functional, cell-based. Summed up: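 SF268 cells exposed to DMSO, 10 μM or 20 μM inhibitor for 2 h. RNA extracted, reverse-transcribed, and CTGF, CYR61, ANKRD1 and YAP mRNA quantified by qPCR; mean±s.d., n=3.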
Data set [8] deals with T1, Tyrosine-protein phosphatase non-receptor type 11 (Homo sapiens). The experiment in a line: Allosteric inhibition of SHP2 in human A549 cells harboring KRAS mutant assessed as upregulation of YAP Y357 phosphorylation at 5 and 10 uM after 2 hrs by Western blot analysis. It is filed as cell-based. (In general: A western blot detects proteins with antibodies after separation by electrophoresis.)

For another data set, the system named is K562. The experiment in a line: Antiproliferative activity against human K562 cells at 3 to 6 uM after 2 days by CellTiter-Glo assay. The class given is functional, cell-based. In a few lines:
(§4)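 3000 cells/well in 96-well plates, grown overnight, then inhibitor at indicated concentrations for 2 days (48 h). Viability by CellTiter-Glo; mean±s.d., n=3.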
Background: Cellular ATP, detected with luciferase, serves as a proxy for viable cell number.

The next data set relates to NCI-H661. The data set is described as follows: Antiproliferative activity against human NCI-H661 cells at 3 to 6 uM after 2 days by CellTiter-Glo assay. It is filed as functional, cell-based. Summed up: as §4
A further data set relates to KMS-11. The data set is described as follows: Antiproliferative activity against human KMS11 cells at 3 to 6 uM after 2 days by CellTiter-Glo assay. The class given is functional, cell-based. Summed up: as §4
Another data set concerns KOPN-8. The experiment in a line: Antiproliferative activity against human KOPN8 cells at 3 to 6 uM after 2 days by CellTiter-Glo assay. The class given is functional, cell-based. Summed up:
as §4

Data set [9] in a line: Half life in nu/nu mouse at 10 mg/kg, po measured up to 24 hrs postdose by LC/MS/MS analysis. It is filed as ADME, organism-based. To be noted: in vivo. In a few lines:
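Female nu/nu nude mice dosed IV via tail vein at 5 mg/kg or orally at 10 mg/kg. Blood sampled at 0.083, 0.25, 0.5, 1, 2, 4, 8 and 24 h post-dose (orbital sinus, terminal cardiac puncture; EDTA-2K). Plasma separated at 4 °C, precipitated with acetonitrile containing internal standard, quantified by LC/MS/MS.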

Sequence of Tyrosine-protein phosphatase non-receptor type 1 (P18031 whole entry): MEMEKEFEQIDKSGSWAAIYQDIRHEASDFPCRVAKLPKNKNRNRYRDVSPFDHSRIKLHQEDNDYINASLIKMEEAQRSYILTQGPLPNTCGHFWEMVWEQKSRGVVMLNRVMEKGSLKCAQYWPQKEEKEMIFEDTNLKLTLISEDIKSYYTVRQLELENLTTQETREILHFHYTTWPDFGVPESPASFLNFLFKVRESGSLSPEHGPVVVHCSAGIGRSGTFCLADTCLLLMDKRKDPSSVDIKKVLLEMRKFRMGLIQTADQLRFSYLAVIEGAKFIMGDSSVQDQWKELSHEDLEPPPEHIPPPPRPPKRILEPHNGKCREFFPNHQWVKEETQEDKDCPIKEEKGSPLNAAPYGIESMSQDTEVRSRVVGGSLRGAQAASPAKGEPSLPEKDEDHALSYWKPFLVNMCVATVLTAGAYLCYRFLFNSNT
Sequence of Dual specificity protein phosphatase 6 (Q16828 whole entry): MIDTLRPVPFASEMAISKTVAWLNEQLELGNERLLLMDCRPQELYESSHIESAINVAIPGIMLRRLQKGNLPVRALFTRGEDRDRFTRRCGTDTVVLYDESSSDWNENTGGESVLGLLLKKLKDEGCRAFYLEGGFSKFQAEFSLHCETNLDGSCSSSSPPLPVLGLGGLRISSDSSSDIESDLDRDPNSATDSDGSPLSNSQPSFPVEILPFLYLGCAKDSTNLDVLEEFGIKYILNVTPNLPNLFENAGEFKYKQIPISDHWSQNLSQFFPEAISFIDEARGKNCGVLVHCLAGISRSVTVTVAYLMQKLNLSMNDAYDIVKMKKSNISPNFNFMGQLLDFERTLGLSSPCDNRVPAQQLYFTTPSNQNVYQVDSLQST

In the case of `CC1(N)CCN(c2nc(-c3ccc4cc(Br)ccc4c3)cs2)CC1`, the IC50 in data set [1] is 34.6 µM; in [2], 0.71 µM; in [4] it was over 100 µM; in data set [5], 31.2 µM. Also, in data set [3], the inhibition entry is “inactive”. Also, the Ratio IC50 in the data set listed under Homo sapiens [6] and in the data set filed under Homo sapiens [7] was over 30 throughout. In addition, the inhibition in vivo at 10 mg/kg in the data set on MV4-11 is 44.6%. In addition, the outcome in the data set with SF-268 was inactive. In addition, in data set [8], the inhibition entry was “Active”. The result in the data set on K562, in the data set with NCI-H661, in the data set on KMS-11 and in the data set on KOPN-8 was Active. This compound also gave a half-life in data set [9] of 13.3 h.

By IC50 is commonly meant the midpoint of a concentration-inhibition curve. As usually defined, the half-life is the time needed for the level to fall by half in the phase considered. A low value points to rapid decline.

For the origin of these results see ChEMBL document CHEMBL4028906, “Allosteric Inhibitors of SHP2 with Therapeutic Potential for Cancer Treatment” (J Med Chem, 2017).
